# Data as given in ChEMBL document CHEMBL4513216, “Probing the Open Global Health Chemical Diversity Library for Multistage-Active Starting Points for Next-Generation Antimalarials” (ACS Infect Dis, 2020).
# Assay: Toxicity liver stage against HepG2, at 10uM
# Assay type: cell-based
# Set-up: test concentration 10 uM, cell line HepG2-A16-CD81EGFP
# Conditions: human, HepG2-A16-CD81EGFP cells; read-out: INHIBITION
# Method in brief: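 Uninfected HepG2-A16-CD81EGFP cells, 3 × 10^3 per well, 1536-well, plated on prespotted compound at 10 μM final, parasite-free screening media added to match infected plates; puromycin 10 μM positive, DMSO 0.5% negative; run in parallel with 48 h PbLuc assay at 37 °C, 5% CO2; viability by CellTiter-Glo luminescence, normalized to controls.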
row,SMILES,cytotoxicity at 10 µM [%]
1,COC(=O)[C@@H]1Cc2ncn(C(C)C)c2CN1S(=O)(=O)Cc1ccccc1,-2.51
2,CC(=O)N1N=C(Cc2ccccc2)OC1C(=O)NCC(C)C (centres undefined),-4.52
3,CC(C)(C)C1CC(=O)Nc2c1cnn2Cc1ccco1 (centres undefined),-2.17
4,Cn1nc(C2CCN(CC(=O)NC3CC3)CC2)n(-c2ccccc2)c1=O,-22.3
5,Cc1cccc(OC2CCN(C(=O)c3ccc4ncsc4c3)CC2)n1,-3.78
6,CN(C)C(=O)N1CCC2(CCC(C(=O)N3CCCC3)O2)CC1 (centres undefined),-0.125
7,CCN1CC2(CCCCN2C(=O)c2ccn(C)n2)CC1=O (centres undefined),10.5
8,c1cnc(N2CCCC3(CCN(Cc4cccs4)C3)C2)nc1 (centres undefined),2.58
9,O=C(NCc1cccs1)c1nc2c(o1)CN(c1ncccn1)C2,-0.664
10,Cc1ccc(S(=O)(=O)N2CCCC3(CCCN3S(C)(=O)=O)C2)cc1F (centres undefined),2.05
11,COCCN1Cc2ccccc2C2(CCN(S(C)(=O)=O)CC2)C1,0.121
12,COCCO[C@@H]1C[C@H]2CN(C(=O)c3cccnc3)CCN2C1,-4.58
13,COCc1nn(C(C)C)c2c1CCN(Cc1ccsc1)C2,-4.51
14,COc1cc(C2CC(=O)Nc3c2c(=O)[nH]n3C2CCCCC2)ccc1O (centres undefined),-0.607
15,Cc1nn(Cn2ccc(C(=O)N3CCC(C)CC3)n2)c(C)c1Cl,-2.36
16,CCn1ccc(NC(=O)C2CCC(=O)N2Cc2ccc(C)o2)n1 (centres undefined),6.17
17,O=C(c1cccc(O)n1)N1CCC(O)(CN2CCC(F)(F)CC2)C1 (centres undefined),4.16
18,CC(=O)N1CCC(c2nccnc2Nc2cnccn2)CC1,4.51
19,CCc1cc(C(=O)N2CCCC2c2nc(C)c(CC)c(O)n2)on1 (centres undefined),-14.2
20,CC(=O)N1CCC(Oc2cccc(C#N)c2)CC1,6.35
21,CC(=O)NCc1ccc(S(=O)(=O)NC(=O)c2ccc3c(c2)COC3)cc1,6.42

row,SMILES,cytotoxicity at 10 µM [%]
1,CC(=O)N(C)CC(=O)NC(CC(C)C)c1cccs1 (centres undefined),-1.49
2,CC(C)OCCC1CCCCN1S(=O)(=O)c1cnn(C)c1 (centres undefined),5.68
3,COc1nc(C)ccc1CNC(=O)NC(c1ncc(C)s1)C1CC1 (centres undefined),-2.3
4,Cc1cc(N(C)C)nc(N2CCCC2c2cccnc2)n1 (centres undefined),-14.1
5,O=C(CCNC(=O)NC1CCN(C2CC2)CC1)NCc1ccccc1,-0.769
6,COc1cc(C(=O)N2CCCC2CC(=O)c2cnn(C)c2)ccc1F (centres undefined),-4.62
7,CC1CCN(C(=O)NCCc2cc(F)ccc2F)C1 (centres undefined),0.154
8,Cc1cc(NC(=O)CN2CCc3c(nc(C(C)C)n3C)C2)on1,-3.17
9,COc1ccc(Cn2ccnc2)cc1F,-7.27
10,COc1ccccc1C(NC(=O)C1CCCC1)c1noc(C)n1 (centres undefined),-2.17
11,O=C(c1cccnc1)N1CCN(c2ccnc3ccsc23)CC1,5.77
12,O=C(C1CCCOC1)N1CCc2ccc(F)cc21 (centres undefined),2.35
13,O=C1CCC(C(=O)NCCOc2cccc(Cl)c2Cl)CN1 (centres undefined),4.48
14,COc1ccccc1CC(C)(C)NC(=O)CC(F)(F)F,6.08
15,Cc1cccc(CN2CCN(C(=O)c3ccc(C)[nH]c3=O)CC2)c1,12.8
16,CC1CCN(CC(=O)NC(C#N)c2cnn(-c3ccccc3)c2)CC1 (centres undefined),0.724
17,CCc1noc(CS(=O)(=O)CC(=O)N2c3ccccc3CC2C)n1 (centres undefined),7.07
18,Cc1cc(C)c(C(=O)NCCNc2ncnc3ccccc23)c(=O)[nH]1,21
19,O=C(Nc1ccccc1Oc1cccc(F)c1)NC1CCS(=O)(=O)C1 (centres undefined),-6.07
20,CC(C)c1nc(C2CCCN2c2cnc3cc(F)c(F)cc3n2)no1 (centres undefined),5.18
21,CCN(C)C1CCCc2nc(C)sc21 (centres undefined),-0.887

row,SMILES,cytotoxicity at 10 µM [%]
1,OCC(O)CSCc1cn(-c2ccc(Cl)cc2)nn1 (centres undefined),3.2
2,CCc1nncn1CCNC(=O)Nc1ccc2c(c1)CCCO2,1.79
3,CC(C)(CNc1ccc(C#N)c(C(F)(F)F)c1)C(N)=O,20.2
4,CN(C)C(=O)CC1CCOc2ccccc21 (centres undefined),4.17
5,COc1cccc(CN(C)C(=O)CN2CCN(c3nccn3C)CC2)c1,14.3
6,O=C(NCCCOCC1CCCO1)c1cccnc1N1CCCC1 (centres undefined),12.4
7,COCC1c2nnn(C)c2CCN1C(=O)Cc1ccccn1 (centres undefined),-97.1
8,CC(C)NC(=O)c1cc2c(s1)CCN2c1ncccn1,-123
9,CC[C@H](C)Nc1ncc(-c2cccc(NC(=O)CNC)c2)cn1,-4.97
10,CCCc1nccn1-c1ccc(C(C)O)cc1 (centres undefined),5.38
11,Cc1cc(CN(C)C(C(=O)O)c2cccc(C(F)(F)F)c2)on1 (centres undefined),-6.33
12,CCCn1ccnc1CN1CCc2[nH]cnc2C1Cc1ccccc1 (centres undefined),-15.8
13,COc1cccc(CN2CCN(C(=O)Nc3nc(C)ns3)CC2=O)c1,-3.05
14,CN1C(=O)C2(CCN(c3ncccc3C(=O)O)CC2)c2ccccc21,-2.25
15,CCNc1ncc(C(=O)NC2COC3(CCCC3)C2)cn1 (centres undefined),-4.53
16,O=C(c1cccc(Cl)c1)N1CCCC(Nc2ccc(F)cc2)C1 (centres undefined),-7.05
17,CC(C)=CCC1(CO)CCCN(Cc2nccs2)C1 (centres undefined),-1.23
18,C[C@@H]1CN(CCC(=O)NCc2ccccc2Cl)C[C@@]1(O)C1CC1,2.75
19,Cc1nc(C(C)C)sc1C(=O)N1CCN(C2CCSCC2)CC1,6.62
20,CNS(=O)(=O)CCNC(=O)c1coc(COc2ccc(F)cc2)n1,0.975
21,CCc1cnc(C)nc1NCCC(=O)N1CCC(C)CC1,-0.384

row,SMILES,cytotoxicity at 10 µM [%]
1,CN(C)C[C@@H]1CN(Cc2ccccc2C#N)C[C@@H]1CO,-1.56
2,CCCn1cnnc1CN(C)C(=O)C1CCCN(C2CCN(C)CC2)C1 (centres undefined),-6.58
3,CSCCCN1CCCC(Cn2ccnc2)C1 (centres undefined),5.07
4,COc1cccc(OCC2CCCN(C(C)=O)C2)c1 (centres undefined),5.85
5,CC(C)(C)c1ncc(C(=O)NCCNC(=O)c2ccco2)s1,-1.98
6,Cc1nc(CN2CCCC(N(C)CC3CCCC3)C2)no1 (centres undefined),-7.3
7,COc1ccc(C2CCCN2C(=O)NCCn2ccnc2)cc1OC (centres undefined),-2.16
8,CN(C)c1ncccc1C(=O)N1CCCC1Cn1cccn1 (centres undefined),-2.83
9,COCCNC(=O)NCc1ccc(OC(C)C)c(F)c1,-8.48
10,CN(C)S(=O)(=O)c1ccc(OCCNCCn2cccn2)cc1,0.626
11,COc1cc(/C=C/c2ncc(C(=O)O)s2)cc(Cl)c1O,4.14
12,Cc1ccc(C(=O)N2CCN(C(=O)Nc3ccccn3)CC2)o1,2.14
13,O=C(N1CCCC1)N1Cc2nccn2CC(COc2cccnc2)C1 (centres undefined),0.997
14,O=C(C[C@@H]1COC[C@H]2CN(Cc3ccc(F)cc3)C[C@@H]12)N1CCCC1,4.09
15,COCCN1CCC12CCN(C(=O)c1ccsc1)CC2,-145
16,CCN(C)c1ncnc2c1CCN(C(=O)N1CCCC1)CC2,-6.9
17,O=S1(=O)NCC2(CCN(c3ncccn3)CC2)COc2ccccc21,-1.34
18,Cc1cnc(N2CCc3c(cnc(C)c3C(=O)O)C2)nc1,8.1
19,O=C(c1ccncc1)N1C[C@H]2CC[C@@H](C1)N(C(=O)N1CCOCC1)C2,2.44
20,Cc1ccoc1C1=NNC(=CN2CCn3c(C)nnc3C2)O1,-16.4
21,Nc1ccc(C(=O)N2C[C@H]3CC[C@@H](C2)N(Cc2ccccc2)C3)cn1,-121
